# Measured values published in ChEMBL document CHEMBL1146335, “Synthesis and biological activation of an ethylene glycol-linked amino acid conjugate of cyclic cidofovir” (Bioorg Med Chem Lett, 2007).
# Legend:
# [1] = Stability in phosphate buffer in pH 4 at 37 degC at 500 uM; assay type: physicochemical; settings: pH 4, 500 µM
# Method in brief: (§1)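 Compound (500 μM) incubated at 37°C in 50 mM phosphate buffer brought to the stated pH with HCl. Monitored over 3 hours; half-life in hours.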
# Liver = assay: (§2) Half life in rat liver in 37degC at 500 uM; assay type: ADME, tissue-based; settings: 500 µM
# Method in brief: (§3)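 Compound exposed at 37°C to homogenates of Caco-2 or HFF cells, or of rat liver or intestine. Samples taken at intervals from 0 to 3 h and analysed by HPLC. Half-life estimated as for the buffer stability study.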
# [2] = AUC (0 to infinity) in rat at 0.1 mg, iv; assay type: ADME, organism-based; parameters: dose 0.1 mg, route intravenous, time infinity; settings: plasma
# Method in brief: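 Rat; reference compound dosed intravenously at 0.1 mg. Plasma AUC from zero to infinity, dose normalized.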
# [3] = Half life in Sprague-Dawley rat intestinal lumen in 37degC at 500 uM; assay type: ADME
# Method in brief: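 Compound incubated at 37°C in intestinal perfusate from Sprague Dawley rats. Perfusate made by passing buffered solution (pH 6.5) through an isolated intestinal segment. Sampled between 0 and 3 h, analysed by HPLC, half-life estimated.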
# [4] = Stability in phosphate buffer in pH 3 at 37 degC at 500 uM; assay type: physicochemical; settings: pH 3, 500 µM; method in brief: as §1
# HFF = assay: (§4) Half life in HFF cells in 37degC at 500 uM; assay type: ADME, cell-based; settings: human, hff, 500 µM; method in brief: as §3
# Caco-2 = assay: (§5) Half life in Caco-2 cells in 37degC at 500 uM; assay type: ADME, cell-based, Colon; settings: human, caco-2, 500 µM; method in brief: as §3
# Rattus norvegicus = assay: Bioavailability in rat at 3 mg, iv; assay type: ADME, organism-based; settings: in vivo, in the assay text read “0.1 mg” for “3 mg”
# Method in brief: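 Rat; drug injected directly into the gastrointestinal tract at 3 mg, with a 0.1 mg intravenous reference. Prodrug AUC summed the released cyclic parent and the intact prodrug. Bioavailability = dose-normalized GI AUC ÷ IV AUC, corrected for the IV vs oral dose difference.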
# [5] = Stability in phosphate buffer in pH 7 at 37 degC at 500 uM; assay type: physicochemical; method in brief: as §1
# [6] = Stability in phosphate buffer in pH 5 at 37 degC at 500 uM; assay type: physicochemical; settings: pH 5, 500 µM; method in brief: as §1
# Intestine = assay: (§6) Half life in rat intestine in 37degC at 500 uM; assay type: ADME, tissue-based; settings: 500 µM; method in brief: as §3
# [7] = Stability in phosphate buffer in pH 6 at 37 degC at 500 uM; assay type: physicochemical; method in brief: as §1
# Human betaherpesvirus 5 = assay: Antiviral activity against HCMV Towne in HFF cells by plaque reduction assay; assay type: functional, organism-based; settings: Human betaherpesvirus 5, Towne
# Method in brief: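 HFF cells in 24-well dishes infected with ~100 p.f.u./cm2 HCMV Towne (plaque-purified isolate Po). After adsorption, compounds (DMSO stocks diluted in growth medium) added at 4–8 concentrations in duplicate.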
# [8] = as §2; assay type: ADME, tissue-based; settings: rat liver; method in brief: as §3
# [9] = as §4; assay type: ADME, cell-based; settings: human, HFF cells; method in brief: as §3
# [10] = as §5; assay type: ADME, cell-based, Colon; settings: human, Caco-2 cells; method in brief: as §3
# [11] = as §6; assay type: ADME, tissue-based; settings: rat intestine; method in brief: as §3
# KB = assay: Cytotoxicity against human KB cells at 100 uM; assay type: functional, cell-based
# Method in brief: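 KB cells grown logarithmically for two days with compound, in triplicate. Growth read by spectrophotometric quantitation of crystal violet eluted from stained cells.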
# [12] = Stability in phosphate buffer in pH 6.5 at 37 degC at 500 uM; assay type: physicochemical; method in brief: as §1
compound,measurement,setting,value
Nc1ccn(C[C@H]2COP(=O)(O)CO2)c(=O)n1 [CYCLIC CIDOFOVIR],Stability,[1],Stable
same,Stability,Liver,Stable
same,AUC(0-inf),[2],472 ng·h/mL
same,Stability,"[3]; in vivo, 500 µM",Stable
same,Stability,[4],Stable
same,Stability,HFF,Stable
same,Stability,Caco-2,Stable
same,F,Rattus norvegicus,100%
same,Stability,"[5]; buffer, pH 7, 500 µM",Stable
same,Stability,[6],Stable
same,Stability,Intestine,Stable
same,Stability,"[7]; buffer, pH 6, 500 µM",Stable
Nc1nc2c(ncn2COC(CO)CO)c(=O)[nH]1 [GANCICLOVIR],IC50,Human betaherpesvirus 5,3 µM
CC(C)C(N)C(=O)OCCOP1(=O)CO[C@@H](Cn2ccc(N)nc2=O)CO1 (some centres undefined),Stability,[1],Stable
same,half-life at 500 µM,[8],3.7 min
same,half-life at 500 µM,"[3]; Sprague-Dawley, rat intestinal lumen",2.36 h
same,Stability,[4],Stable
same,half-life at 500 µM,[9],1.17 h
same,half-life at 500 µM,[10],0.337 h
same,IC50,Human betaherpesvirus 5,0.68 µM
same,half-life at 500 µM,"[5]; phosphate buffer, pH 7",3.5 h
same,Stability,[6],Stable
same,half-life at 500 µM,[11],0.208 h
same,half-life at 500 µM,"[7]; phosphate buffer, pH 6",16 h
same,Activity,KB,Not toxic
Nc1ccn(C[C@H]2COP(=O)(OCCOC(=O)C(N)Cc3ccccc3)CO2)c(=O)n1 (some centres undefined),Stability,[1],Stable
same,Stability,[4],Stable
same,Stability,[6],Stable
same,half-life at 500 µM,[12],3.7 h
